Data reported in ChEMBL document CHEMBL1140884, “Oligodeoxyribonucleotide-based antagonists for Toll-like receptors 7 and 9” (2009).
Active and inactive are the calls of the source.

Assays:
[1] = tested on: PBMC; assay: Induction of IFN-gamma secretion in human PBMC; type: functional, cell-based
In short: (§1)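 Human PBMCs (5×10^6/mL; 1×10^6 per well) were cultured 24 h with TLR9 agonist 5 µg/mL or TLR7/8 agonist 100 µg/mL, alone or with antagonist at 1:4. Compounds were dissolved in PBS. Supernatant cytokines were measured by Luminex human 25-plex bead assay. One representative donor of six.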

[2] = tested on: PBMC; assay: (§2) Induction of IP10 secretion in human PBMC; type: functional, cell-based; in short: as §1
[3] = tested on: PBMC; assay: Induction of TNFalpha secretion in human PBMC; type: functional, cell-based; in short: as §1
[4] = tested on: PBMC; assay: Induction of IFNalpha secretion in human PBMC; type: functional, cell-based; in short: as §1
[5] = tested on: PBMC; assay: Induction of MIG secretion in human PBMC; type: functional, cell-based; in short: as §1
[6] = tested on: PBMC; assay: Induction of MCP1 secretion in human PBMC; type: functional, cell-based; in short: as §1
[7] = tested on: PBMC; assay: as §2; type: functional, cell-based; in short: as §1; remark: listed apart in the source
[8] = tested on: PBMC; assay: Induction of IL12 secretion in human PBMC; type: functional, cell-based; in short: as §1
[9] = target: Toll-like receptor 7 (Homo sapiens) (UniProt Q9NYK1); assay: Agonist activity at TLR7/8 in human PBMC assessed as NF-kappaB activation at 100 ug/mL
Toll-like receptor 7 (Homo sapiens), sequence (Q9NYK1 whole entry, looked up): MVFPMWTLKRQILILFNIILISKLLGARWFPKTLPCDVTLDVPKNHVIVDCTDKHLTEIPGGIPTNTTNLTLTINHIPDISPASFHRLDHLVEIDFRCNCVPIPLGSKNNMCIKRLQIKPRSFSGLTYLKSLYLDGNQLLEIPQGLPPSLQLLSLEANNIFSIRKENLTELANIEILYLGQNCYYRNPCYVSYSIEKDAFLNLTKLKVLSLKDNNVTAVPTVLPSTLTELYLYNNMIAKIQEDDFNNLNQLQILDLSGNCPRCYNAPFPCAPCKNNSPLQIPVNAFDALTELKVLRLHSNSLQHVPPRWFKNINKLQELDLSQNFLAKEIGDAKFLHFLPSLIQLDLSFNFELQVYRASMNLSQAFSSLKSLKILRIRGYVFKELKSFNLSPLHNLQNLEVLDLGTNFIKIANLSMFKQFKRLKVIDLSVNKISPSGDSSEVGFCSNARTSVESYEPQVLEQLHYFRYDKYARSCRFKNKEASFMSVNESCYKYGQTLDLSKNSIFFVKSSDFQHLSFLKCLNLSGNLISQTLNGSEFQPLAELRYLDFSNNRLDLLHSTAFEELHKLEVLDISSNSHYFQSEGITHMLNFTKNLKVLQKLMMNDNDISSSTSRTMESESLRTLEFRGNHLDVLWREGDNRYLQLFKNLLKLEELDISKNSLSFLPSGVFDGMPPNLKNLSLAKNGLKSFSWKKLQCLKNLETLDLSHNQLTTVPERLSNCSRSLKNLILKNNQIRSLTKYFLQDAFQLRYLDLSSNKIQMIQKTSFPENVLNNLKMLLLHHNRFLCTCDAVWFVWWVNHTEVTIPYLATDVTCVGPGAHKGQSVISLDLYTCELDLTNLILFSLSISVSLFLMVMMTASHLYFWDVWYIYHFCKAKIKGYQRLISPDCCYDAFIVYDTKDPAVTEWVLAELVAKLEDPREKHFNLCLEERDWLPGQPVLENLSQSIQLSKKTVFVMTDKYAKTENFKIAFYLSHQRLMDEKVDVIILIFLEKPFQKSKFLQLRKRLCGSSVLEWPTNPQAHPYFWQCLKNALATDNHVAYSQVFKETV

[10] = tested on: PBMC; assay: Induction of IL6 secretion in human PBMC; type: functional, cell-based; in short: as §1
[11] = tested on: PBMC; assay: Induction of MIP1beta secretion in human PBMC; type: functional, cell-based; in short: as §1

Measured: Activity

Nc1ccn([C@@H]2O[C@H](COP(=O)(S)O[C@H]3[C@@H](O)[C@H](n4ccc(=O)[nH]c4=O)O[C@@H]3COP(=O)(S)O[C@H]3[C@@H](O)[C@H](n4ccc(=O)[nH]c4=O)O[C@@H]3COP(=O)(S)O[C@H]3[C@@H](O)[C@H](n4ccc5c(=O)[nH]c(N)nc54)O[C@@H]3COP(=O)(S)O[C@H]3[C@@H](O)[C@H](n4ccc(=O)[nH]c4=O)O[C@@H]3COP(=O)(S)O[C@H]3[C@@H](O)[C@H](n4ccc(N)nc4=O)O[C@@H]3COP(=O)(S)O[C@H]3[C@@H](O)[C@H](n4ccc5c(=O)[nH]c(N)nc54)O[C@@H]3COP(=O)(S)O[C@H]3[C@@H](O)[C@H](n4ccc(=O)[nH]c4=O)O[C@@H]3CO)[C@@H](OP(=O)(S)OC[C@H]3O[C@@H](n4ccc(=O)[nH]c4=O)[C@H](O)[C@@H]3OP(=O)(S)OC[C@H]3O[C@@H](n4ccc5c(=O)[nH]c(N)nc54)[C@H](O)[C@@H]3OP(=O)(S)OCC(O)COP(=O)(S)O[C@H]3[C@@H](O)[C@H](n4ccc5c(=O)[nH]c(N)nc54)O[C@@H]3COP(=O)(S)O[C@H]3[C@@H](O)[C@H](n4ccc(=O)[nH]c4=O)O[C@@H]3COP(=O)(S)O[C@H]3[C@@H](O)[C@H](n4ccc(N)nc4=O)O[C@@H]3COP(=O)(S)O[C@H]3[C@@H](O)[C@H](n4ccc(=O)[nH]c4=O)O[C@@H]3COP(=O)(S)O[C@H]3[C@@H](O)[C@H](n4ccc(=O)[nH]c4=O)O[C@@H]3COP(=O)(S)O[C@H]3[C@@H](O)[C@H](n4ccc5c(=O)[nH]c(N)nc54)O[C@@H]3COP(=O)(S)O[C@H]3[C@@H](O)[C@H](n4ccc(=O)[nH]c4=O)O[C@@H]3COP(=O)(S)O[C@H]3[C@@H](O)[C@H](n4ccc(N)nc4=O)O[C@@H]3COP(=O)(S)O[C@H]3[C@@H](O)[C@H](n4ccc5c(=O)[nH]c(N)nc54)O[C@@H]3COP(=O)(S)O[C@H]3[C@@H](O)[C@H](n4ccc(=O)[nH]c4=O)O[C@@H]3CO)[C@H]2O)c(=O)n1 (stereo partly specified)
active: all assays above
